Experiment [1] concerns the target DNA topoisomerase 2-alpha (Homo sapiens) (UniProt P11388). Put plainly: Poison activity at recombinant human topoisomerase-2alpha expressed in Saccharomyces cerevisiae JEL1 harboring topoisomerase1 deletion mutant assessed as concentration required to triple the level of DNA cleavage complex relative to basal level using supercoiled pBR322 DNA as substrate measured after 6 mins by ethidium bromide staining based agarose gel electrophoresis. Put shortly: (§1)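 Enhancement of topoisomerase IIα-mediated double-stranded cleavage of negatively supercoiled DNA, measured over a compound concentration range. Cleavage is expressed relative to the baseline of enzyme without compound.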

Experiment [2] has the same target. Put plainly: Poison activity at recombinant human topoisomerase-2alpha expressed in Saccharomyces cerevisiae JEL1 harboring topoisomerase1 deletion mutant assessed as increase in double stranded DNA cleavage at 1 mM using supercoiled pBR322 DNA as substrate preincubated for 1 to 5 mins followed by substrate addition measured after 6 mins by ethidium bromide staining based agarose gel electrophoresis. Put shortly:
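Topoisomerase IIα was preincubated with 1 mM compound for 1–5 min, then the cleavage reaction was started by adding DNA. Cleavage was followed against preincubation time.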

For experiment [3] the target is unchanged. As to the kind of experiment: Poison activity at recombinant human topoisomerase-2alpha expressed in Saccharomyces cerevisiae JEL1 harboring topoisomerase1 deletion mutant assessed as double stranded DNA cleavage using supercoiled pBR322 DNA as substrate at 1000 uM measured after 6 mins by ethidium bromide staining based agarose gel electrophoresis relative to control. Put shortly: as §1

For experiment [4], the species on record is Bos taurus. Put plainly: Activity at calf thymus DNA topoisomerase-1 assessed as DNA intercalation by measuring band shift at 1 mM using pBR322 DNA as substrate measured after 15 mins by ethidium bromide staining based agarose gel electrophoresis relative to control. Put shortly:
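Topoisomerase I relaxation of negatively supercoiled DNA in the presence of compound. Intercalation is read as a shift of topoisomer bands toward the supercoiled position. Controls are DNA alone and DNA plus topoisomerase I without compound. Gel representative of three independent experiments.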

Experiment [5] has as its target DNA topoisomerase 2-alpha (Homo sapiens) (UniProt P11388). As to the kind of experiment: Inhibition of recombinant human topoisomerase-2alpha mediated DNA ligation expressed in Saccharomyces cerevisiae JEL1 harboring topoisomerase1 deletion mutant at 1 mM measured after 6 mins by ethidium bromide staining based agarose gel electrophoresis. Put shortly: (§2)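 Topoisomerase IIα-mediated DNA ligation measured with or without 1 mM compound; controls at 50 µM. Mean ± standard deviation of at least three independent experiments.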

Experiment [6] shares this target. Put plainly: Poison activity at recombinant human topoisomerase-2alpha expressed in Saccharomyces cerevisiae JEL1 harboring topoisomerase1 deletion mutant assessed as increase in double stranded DNA cleavage at 1 mM using supercoiled pBR322 DNA as substrate in presence of reducing agent DTT measured after 6 mins by ethidium bromide staining based agarose gel electrophoresis. Put shortly: (§3)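 Topoisomerase IIα DNA cleavage with 1 mM compound, run without and with 0.5 mM DTT. Controls are no-compound and 50 µM reactions. Mean ± standard deviation of at least three independent experiments.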

Experiment [7] has the same target. Put plainly: Poison activity at recombinant human topoisomerase-2alpha catalytic domain (431 to 1193 residues) assessed as increase in double stranded DNA cleavage at 1 mM using supercoiled pBR322 DNA as substrate measured after 6 mins by ethidium bromide staining based agarose gel electrophoresis. Put shortly: (§4)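 Double-stranded DNA cleavage by full-length topoisomerase IIα and by the catalytic core (lacking N- and C-terminal domains), run in parallel. Compounds at 1 mM; controls at 50 µM; a no-compound baseline is included. Mean ± SD of ≥3 independent experiments.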

For experiment [8] the target is unchanged. As to the kind of experiment: Poison activity at recombinant human topoisomerase-2alpha expressed in Saccharomyces cerevisiae JEL1 harboring topoisomerase1 deletion mutant assessed as increase in double stranded DNA cleavage up to 1000 uM using supercoiled pBR322 DNA as substrate measured after 6 mins by ethidium bromide staining based agarose gel electrophoresis relative to control. Put shortly: as §1

For experiment [9] the target is unchanged. As to the kind of experiment: Inhibition of recombinant human topoisomerase-2alpha mediated DNA ligation expressed in Saccharomyces cerevisiae JEL1 harboring topoisomerase1 deletion mutant at 50 uM measured after 6 mins by ethidium bromide staining based agarose gel electrophoresis. Put shortly:
as §2

The target is the same in experiment [10]. As to the kind of experiment: Poison activity at recombinant human topoisomerase-2alpha expressed in Saccharomyces cerevisiae JEL1 harboring topoisomerase1 deletion mutant assessed as increase in double stranded DNA cleavage at 50 uM using supercoiled pBR322 DNA as substrate in presence of reducing agent DTT measured after 6 mins by ethidium bromide staining based agarose gel electrophoresis. Put shortly:
as §3

For experiment [11] the target is unchanged. As to the kind of experiment: Poison activity at recombinant human topoisomerase-2alpha catalytic domain (431 to 1193 residues) assessed as increase in double stranded DNA cleavage at 50 uM using supercoiled pBR322 DNA as substrate measured after 6 mins by ethidium bromide staining based agarose gel electrophoresis. Put shortly: as §4

Active and inactive are the calls of the source. The calls are words filed in the database; no cut-off is given here. Bounds are passed on as bounds.

DNA topoisomerase 2-alpha (Homo sapiens), sequence (P11388 whole entry): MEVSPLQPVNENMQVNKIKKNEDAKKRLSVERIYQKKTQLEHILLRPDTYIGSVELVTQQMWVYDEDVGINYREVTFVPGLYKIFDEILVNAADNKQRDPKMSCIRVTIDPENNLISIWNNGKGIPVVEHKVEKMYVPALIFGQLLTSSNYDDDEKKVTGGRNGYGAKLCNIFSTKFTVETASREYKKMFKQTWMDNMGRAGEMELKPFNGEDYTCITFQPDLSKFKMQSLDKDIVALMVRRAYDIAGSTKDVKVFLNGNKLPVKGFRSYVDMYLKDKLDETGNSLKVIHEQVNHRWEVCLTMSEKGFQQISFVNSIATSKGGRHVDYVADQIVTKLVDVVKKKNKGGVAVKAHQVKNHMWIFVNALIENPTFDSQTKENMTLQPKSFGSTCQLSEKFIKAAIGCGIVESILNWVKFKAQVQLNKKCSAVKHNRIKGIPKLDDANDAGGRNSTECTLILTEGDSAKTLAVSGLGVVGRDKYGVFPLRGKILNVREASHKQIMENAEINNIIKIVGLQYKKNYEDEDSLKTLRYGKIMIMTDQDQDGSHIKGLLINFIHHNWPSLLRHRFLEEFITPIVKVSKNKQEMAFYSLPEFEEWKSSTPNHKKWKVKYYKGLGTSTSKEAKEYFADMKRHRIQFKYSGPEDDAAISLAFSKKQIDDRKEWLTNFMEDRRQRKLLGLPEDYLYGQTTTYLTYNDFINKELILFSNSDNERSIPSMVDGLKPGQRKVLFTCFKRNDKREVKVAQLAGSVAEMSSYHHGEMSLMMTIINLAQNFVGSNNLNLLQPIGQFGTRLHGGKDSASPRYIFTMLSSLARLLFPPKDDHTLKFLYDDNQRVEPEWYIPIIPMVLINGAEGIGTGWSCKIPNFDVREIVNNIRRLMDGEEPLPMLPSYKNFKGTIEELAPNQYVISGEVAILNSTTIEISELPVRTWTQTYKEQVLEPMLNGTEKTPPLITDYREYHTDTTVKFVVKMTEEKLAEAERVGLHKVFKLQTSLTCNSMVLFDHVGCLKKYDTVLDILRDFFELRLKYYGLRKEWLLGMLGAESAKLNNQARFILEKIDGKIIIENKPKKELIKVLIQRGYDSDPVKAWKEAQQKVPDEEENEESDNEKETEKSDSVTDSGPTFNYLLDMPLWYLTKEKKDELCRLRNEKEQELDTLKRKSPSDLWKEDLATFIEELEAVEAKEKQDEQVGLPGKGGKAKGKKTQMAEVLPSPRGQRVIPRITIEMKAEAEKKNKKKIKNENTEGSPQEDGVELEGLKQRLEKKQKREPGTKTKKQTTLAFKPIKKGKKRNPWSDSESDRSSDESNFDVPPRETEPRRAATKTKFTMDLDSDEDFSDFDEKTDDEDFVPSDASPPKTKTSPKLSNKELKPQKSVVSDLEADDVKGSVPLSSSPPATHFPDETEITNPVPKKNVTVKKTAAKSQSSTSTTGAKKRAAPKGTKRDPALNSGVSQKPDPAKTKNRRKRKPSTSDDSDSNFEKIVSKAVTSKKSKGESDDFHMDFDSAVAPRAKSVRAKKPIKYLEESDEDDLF

For the molecule `c1ccc2nc3ccccc3cc2c1`, the Activity in [1] is over 1000 µM.
Regarding `Nc1c2c(nc3ccc(Br)cc13)CC(C(F)(F)F)CC2=O` (stereo not given), the outcome in [2] and in [4] was Active. The Activity was 90 µM in experiment [1] and under 35% in experiment [3]. Further, the inhibition result in experiment [5] is “inactive”. The result in experiment [6] and in experiment [7] was inactive. Further, the fold change (FC) in experiment [8] fell in the range of 5.5 to 8.5.
`Nc1c2c(nc3ccc([N+](=O)[O-])cc13)CC(C(F)(F)F)CC2=O` (stereo not given): the Activity in experiment [1] was over 1000 µM. Moreover, the result in experiment [4] was Active. Moreover, in experiment [5], the inhibition entry is “inactive”.
Regarding `Nc1c2c(nc3ccccc13)CC(C(F)(F)F)CC2=O` (stereo not given), the outcome in experiment [2] and in experiment [4] was Active. The Activity in experiment [1] turned out to be 155 µM. The inhibition entry in [5] is “inactive”. In addition, the result in [6] and in experiment [7] was inactive. Moreover, the fold change (FC) in experiment [8] lay in the range of 5.5 to 8.5.
As to `COc1cc([C@@H]2c3cc4c(cc3[C@@H](O[C@@H]3O[C@@H]5CO[C@@H](C)O[C@H]5[C@H](O)[C@H]3O)[C@H]3COC(=O)[C@H]23)OCO4)cc(OC)c1O`, in [1], the Activity came out at 32 µM. Further, the inhibition entry in experiment [9] was “Active”.
As to `Cc1ccc2c(N)c3c(nc2c1)CC(C(F)(F)F)CC3=O` (stereo not given), the outcome in experiment [2] and in [4] was Active. Further, the Activity in [1] worked out at 800 µM. Besides, in experiment [5], the inhibition entry is “inactive”. In addition, the outcome in experiment [6] and in experiment [7] was inactive.
As to `Nc1c2c(nc3ccc(F)cc13)CC(C(F)(F)F)CC2=O` (stereo not given), the figures for the Activity in experiment [1] and in experiment [3] were 520 µM and under 35%, respectively. In experiment [4], the outcome was Active. Besides, the inhibition result in experiment [5] was “inactive”. The result in [6] and in experiment [7] was inactive. Further, in experiment [8], the fold change (FC) fell in the range of 5.5 to 8.5.
Regarding `Nc1c2c(nc3ccc(Cl)cc13)CC(C(F)(F)F)CC2=O` (stereo not given), the result in experiment [2] and in experiment [4] was Active. The Activity in experiment [1] was 85 µM; in experiment [3], under 35%. Further, the inhibition entry in experiment [5] is “inactive”. The result in [6] and in experiment [7] was inactive. The fold change (FC) in experiment [8] is 5.5 to 8.5.
On to `COc1cc(NS(C)(=O)=O)ccc1Nc1c2ccccc2nc2ccccc12`, for which the result in experiment [10] and in experiment [11] was Active. In addition, in experiment [1], the Activity came out at 8.5 µM. The inhibition result in [9] is “Active”.
As for `O=C1CC(C(F)(F)F)Cc2nc3ccccc3cc21` (stereo not given), the Activity in [1] was over 1000 µM. In experiment [4], the result was Active. For the same molecule, the inhibition entry in [5] is “inactive”. In addition, the fold change (FC) in experiment [8] fell in the range of 5.5 to 8.5.

These data come from ChEMBL document CHEMBL4000190, “Novel trifluoromethylated 9-amino-3,4-dihydroacridin-1(2H)-ones act as covalent poisons of human topoisomerase IIα” (Bioorg Med Chem Lett, 2017).
